Reference: ChEMBL document CHEMBL4049387, “Combination of l-Carnitine with Lipophilic Linkage-Donating Gemcitabine Derivatives as Intestinal Novel Organic Cation Transporter 2-Targeting Oral Prodrugs” (J Med Chem, 2017)

What was measured:
[1] = Half life in rat plasma at 5 uM by HPLC method; assay type: ADME, cell-free
How it was run: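 Compound at 5 µM final in rat plasma, 20% rat hepatic homogenate or 20% rat intestinal homogenate at 37 °C for 24 h. Homogenates made by homogenizing 0.3 g saline-washed tissue in 1 mL saline, spun 13,000 rpm 4 °C 5 min. Sampled at intervals, analysed by HPLC. t1/2 = 0.693/k.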

[2] = biological target: T1, Organic cation/carnitine transporter 2 (Homo sapiens, UniProt O76082); assay: Ratio of drug transport assessed as OCTN2 transporter mediated drug uptake in human Caco2 cells at 100 uM in absence of L-carnitine to drug transport assessed as OCTN2 transporter mediated drug uptake in human Caco2 cells at 100 uM in presence of L-carnitine; assay type: ADME, cell-based; settings: caco-2, 100 µM
T1 sequence (O76082 whole entry): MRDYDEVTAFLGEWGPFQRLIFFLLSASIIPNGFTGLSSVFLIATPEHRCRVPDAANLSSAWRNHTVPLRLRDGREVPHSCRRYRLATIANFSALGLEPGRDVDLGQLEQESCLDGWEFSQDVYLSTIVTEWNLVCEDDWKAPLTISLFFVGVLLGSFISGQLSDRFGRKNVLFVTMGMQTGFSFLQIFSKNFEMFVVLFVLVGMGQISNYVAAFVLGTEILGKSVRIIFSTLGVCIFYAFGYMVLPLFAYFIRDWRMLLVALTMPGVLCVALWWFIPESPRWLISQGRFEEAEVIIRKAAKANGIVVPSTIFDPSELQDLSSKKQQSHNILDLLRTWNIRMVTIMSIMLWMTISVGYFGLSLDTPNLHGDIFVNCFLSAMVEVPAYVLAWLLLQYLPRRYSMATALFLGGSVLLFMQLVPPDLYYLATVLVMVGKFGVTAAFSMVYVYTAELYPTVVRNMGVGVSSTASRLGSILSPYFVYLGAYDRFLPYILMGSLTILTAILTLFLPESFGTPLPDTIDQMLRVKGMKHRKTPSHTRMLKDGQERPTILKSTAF

BXPC-3 = assay: Cytotoxicity against human BxPC3 cells assessed as decrease in cell viability after 48 hrs by MTT assay; assay type: functional, cell-based
How it was run: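 BxPC-3 and Caco-2 cells exposed to compounds for 48 h. Viability read by MTT assay kit. IC50 calculated from dose-response.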

[3] = biological target: T2, Organic cation/carnitine transporter 2 (Rattus norvegicus, UniProt O70594); assay: Ratio of drug transport assessed as OCTN2 transporter mediated effective permeability in rat duodenum at 76 uM in absence of L-carnitine to drug transport assessed as OCTN2 transporter mediated effective permeability in rat duodenum at 76 uM in presence of L-carnitine; assay type: ADME
T2 sequence (O70594 whole entry): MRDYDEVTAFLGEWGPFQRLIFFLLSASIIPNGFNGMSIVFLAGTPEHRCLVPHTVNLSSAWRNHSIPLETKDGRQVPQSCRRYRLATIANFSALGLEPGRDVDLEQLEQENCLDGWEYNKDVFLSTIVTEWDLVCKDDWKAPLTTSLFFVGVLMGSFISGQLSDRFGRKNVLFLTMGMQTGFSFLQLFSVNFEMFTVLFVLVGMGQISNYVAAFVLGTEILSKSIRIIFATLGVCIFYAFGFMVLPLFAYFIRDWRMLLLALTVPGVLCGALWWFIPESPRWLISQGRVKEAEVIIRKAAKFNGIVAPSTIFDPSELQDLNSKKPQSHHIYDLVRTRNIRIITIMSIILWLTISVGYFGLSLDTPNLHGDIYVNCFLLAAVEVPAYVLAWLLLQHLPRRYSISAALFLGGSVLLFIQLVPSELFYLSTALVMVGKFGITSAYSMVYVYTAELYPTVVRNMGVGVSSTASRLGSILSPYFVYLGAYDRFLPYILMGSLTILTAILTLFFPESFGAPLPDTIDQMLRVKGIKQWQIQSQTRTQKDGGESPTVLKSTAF

Spleen = assay: Drug uptake in mouse spleen at 102 mg/kg, po administered as single dose at 2 hrs post dose; assay type: ADME, organism-based; settings: in vivo
How it was run: (§1)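 Mice, three per time point, single oral dose of 102 mg/kg (equivalent to 50 mg/kg gemcitabine). Heart, liver, spleen, lung, kidney and brain collected at 0.16, 0.5 and 2 h, rinsed in saline. 0.3 g tissue homogenized 1 min in 1 mL saline, spun 13,000 rpm 4 °C 5 min. Gemcitabine measured in supernatant.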

Lung = assay: Drug uptake in mouse lung at 102 mg/kg, po administered as single dose at 2 hrs post dose; assay type: ADME, organism-based; settings: in vivo; how it was run: as §1
Mus musculus [4] = assay: Toxicity in Kunming mouse assessed as […] degeneration in hepatocytes at 102 mg/kg, po administered once daily for 14 days by hematoxylin/eosin staining based optical microscopic analysis; assay type: organism-based; settings: in vivo, 336 h
How it was run: (§2)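 Kunming mice, four per group, dosed orally once daily for 14 days with 102 mg/kg or saline control; body weight recorded every other day. Heart, liver, spleen, lung and kidney fixed in 10% buffered formalin, paraffin-embedded, sectioned, stained with hematoxylin and eosin, and examined by optical microscopy.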

Mus musculus [5] = assay: Toxicity in Kunming mouse assessed as inflammatory infiltrates in spleen at 102 mg/kg, po administered once daily for 14 days by hematoxylin/eosin staining based optical microscopic analysis; assay type: organism-based; settings: in vivo, 336 h
How it was run: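 Kunming mice, four per group, dosed orally once daily for 14 days with test article or physiological saline control, body weight recorded every other day. After sacrifice, heart, liver, spleen, lung and kidney were fixed at once in 10% buffered formalin, paraffin-embedded, sectioned, H&E stained and examined by optical microscopy for hydropic degeneration, inflammatory infiltrates and fibrosis.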

Mus musculus [6] = assay: Toxicity in Kunming mouse assessed as fibrosis in hepatocytes at 102 mg/kg, po administered once daily for 14 days by hematoxylin/eosin staining based optical microscopic analysis; assay type: organism-based; settings: in vivo, 336 h; how it was run: as §2
Mus musculus [7] = assay: Toxicity in Kunming mouse assessed as fibrosis in lung at 102 mg/kg, po administered once daily for 14 days by hematoxylin/eosin staining based optical microscopic analysis; assay type: organism-based; settings: in vivo, 336 h; how it was run: as §2
[8] = biological target: T1, Organic cation/carnitine transporter 2; assay: Drug transport assessed as Vmax for OCTN2 transporter mediated drug uptake in human Caco2 cells after 10 mins by Eadie-Hofstee plot method; assay type: ADME, cell-based; settings: caco-2, 10 min

half-life at 5 µM [1]: 6.2 h
Ratio [2]: 2.2 to 3.7
Ratio [3]: 11
Drug uptake (Spleen): Not Active
Drug uptake (Lung): Not Active
Vmax [8]: 0.286 nmol/mg
Structure (SMILES): C[N+](C)(C)CC(CC(=O)[O-])OC(=O)CCCCC(=O)Nc1ccn([C@@H]2O[C@H](CO)[C@@H](O)C2(F)F)c(=O)n1 (some centres not stated)
Activity (BXPC-3): Dose-dependent effect
IC50 (BXPC-3; BXPC-3, 48 h): 320 nM
Activity (Mus musculus [4]): Non-Toxic
Activity (Mus musculus [5]): Non-Toxic
Activity (Mus musculus [6]): Non-Toxic
Activity (Mus musculus [7]): Non-Toxic
